LMPTP block – LMPTP (human) inhibition | recombinant LMPTP-A, OMFP fluorogenic substrate, fluorescence intensity | 360,000 compounds, 0.22% hits | inhibition, % at 20 µM | P24666;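 active means compounds that cut the enzyme signal by at least half of the control window in the single-dose screen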
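Material: LMPTP-A; amount: 0.625 nM enzyme; doses: single 20 µM dose; times: reaction 50 min, room temperature, dark; technique: fluorescence intensity of OMFP turnover product; benchmarks: no-enzyme and uninhibited controls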
STEP inh – inhibitors of human striatal-enriched phosphatase STEP; recombinant STEP, OMFP fluorogenic substrate, fluorescence; AID 588621; 360,000 compounds, 0.25% hits; inhibition, % at 20 µM;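 active means inhibition at 20 µM, scaled per plate between control wells, above about 37%, limit read from the data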
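Material: STEP (striatal-enriched tyrosine phosphatase) enzyme, cell-free | Medium: 50 mM Bis-Tris pH 6.0 with 2.5 mM DTT and 0.005% Tween 20 | Read-out: Percent inhibition scaled to no-enzyme and uninhibited-enzyme controls, plate-pattern corrected | Signal: Fluorescence read at 480 nm ex / 540 nm em | Times: 20 min reaction, room temperature, in the dark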
Scp1 inh – blocks human Scp-1 phosphatase activity; Q9GZU7; Recombinant Scp1, phosphopeptide, malachite green phosphate absorbance; inhibition, % at 20 µM; 340,000 compounds, 0.88% hits;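 active means inhibition above about 50% at 20 µM, limit read from the data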
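Incubation: 45 min enzyme reaction at room temperature / System: truncated SCP-1 phosphatase (76-261aa) / Reagent: Phospho 17-mer peptide substrate / Buffer or medium: Acidic Tris acetate buffer with magnesium and detergent / Signal: absorbance at 630 nm / Doses: one concentration, 20 µM, with 1.0% DMSO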
CSN deneddyl inh – blocks human CSN-mediated cullin deneddylation | AID 651999 | 360,000 compounds, 0.38% hits | inhibition, % at 12.5 µM | Purified CSN, SCF-Nedd8-OG deneddylation, fluorescence polarization | Q92905;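 active means pattern-corrected inhibition above about 35%, with an unprinted fluorescence ratio check between 0.5 and 1.5, limit read from the data, passing the limit was not always enough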
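Material: purified human Csn5 enzyme expressed in HEK293T cells / Medium: Tris buffer pH 7.5, NaCl, DTT, Tween-20, trehalose, ovalbumin / Compound dosing: 12.5 µM single point / Schedule: 90 min incubation of compound, enzyme and substrate at room temperature / Signal: fluorescence polarization of the substrate / Control set: no-enzyme wells high, enzyme-with-substrate wells low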
DNMT1 inh – DNMT1 (human) enzyme inhibition; AID 588458; inhibition (reported as % activation of signal), % at 10 µM; P26358; DNMT1 molecular beacon, Hinp1I cleavage, fluorescence; 360,000 compounds, 0.83% hits; in the data active means inhibition above about 50%
SUMO1-SIM PPI – modulators of human SUMO1-mediated protein-protein interactions. P63165. SUMO1 binding to a labelled peptide, TR-FRET, 1 h. inhibition, % at 20 µM. 360,000 compounds, 0.33% hits; in the data active means inhibition above about 37%
DNMT1 interf DR – beacon fluorescence artifact, dose response counter-screen. shares compounds with DNMT1 inh. molecular beacon fluorescence, spectral interference counter-screen. IC50, µM. 200 tested, under 10 active; call rule not given here
DNMT1 confirm – confirmation of human DNMT1 inhibitors | DNMT1 molecular beacon HinP1I cleavage, fluorescence | 2,300 compounds, 8% hits | inhibition, % at 10 µM | shares compounds with DNMT1 inh;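 active means average inhibition of at least 30% in the single-concentration confirmation test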
Beacon interf – beacon fluorescence artifact counter-screen | 2,300 compounds, 1% hits | shares compounds with DNMT1 inh | activation (fluorescence interference), % at 10 µM | DNMT1 molecular beacon spectral interference counterscreen, fluorescence 485/520;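 active means activation of at least 30% at 10 µM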;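 further: DNMT1 catalytic domain with a HinP1I cleavage step and a FAM/dabcyl DNA beacon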
Each line names hits and unclear results; the compound was inactive in the other large screens (follow-up assays come after a bar, where shown). Sampled rows, rich in hits. Any-hit rate of the full collection: about 2%.

Cc1noc(C)c1S(=O)(=O)N(C)C[C@H]1OCc2cnnn2CCCC(=O)N([C@@H](C)CO)C[C@H]1C	none (no result: Scp1 inh)
Cc1cccc(NS(=O)(=O)Cc2ccccc2)n1	none
COc1cc(/C=N/NC(=O)c2cc(-c3cccc(OC(C)C)c3)nc3ccccc23)ccc1O	none
COc1ccc(C(=O)NCCS(=O)(=O)N2CCOCC2)cc1	none
N#Cc1ccccc1OCC(=O)OCC(=O)N1CCCC1	none
COC(=O)c1cnc(Nc2nc(C(N)c3ccccc3Cl)cs2)nc1C(F)(F)F (stereo not drawn)	none (no result: Scp1 inh)
Cc1nn(CCc2nc(-c3ccco3)cs2)c2[nH]c(=O)cc(C(F)(F)F)c12	DNMT1 inh 61 | DNMT1 confirm inactive | Beacon interf inactive
Cc1cccc(C)c1-n1nnnc1C(c1ccnc2ccccc12)N1CCN(CCN(C)C)CC1 (stereo not drawn)	none (no result: STEP inh, Scp1 inh, DNMT1 inh)
CCCN(C(=O)CSc1n[nH]c(-c2ccc(OC)cc2)n1)c1c(N)n(Cc2ccccc2)c(=O)[nH]c1=O	none
Cc1ccc(Sc2ccc(/C=C3/C(=O)NN(c4ccccc4)C3=O)o2)cc1	DNMT1 inh 65 | DNMT1 confirm inactive | Beacon interf inactive
CCN(CC)CCCNc1nc2cc(OC)c(OC)cc2c2nc(-c3ccccc3)nn12	DNMT1 inh 64 | DNMT1 interf DR inactive | DNMT1 confirm inactive | Beacon interf inactive
Clc1ccc(-c2nnc3sc(-c4ccc(Br)o4)nn23)cc1	DNMT1 inh 112 | DNMT1 confirm 61 | Beacon interf 48
Cc1c(NS(=O)(=O)c2cccc(C(=O)NCc3ccco3)c2)c(=O)n(-c2ccccc2)n1C	DNMT1 inh 78 | DNMT1 confirm inactive | Beacon interf inactive
CN1N=C(C(=O)N=c2sc3ccccc3n2C)CCC1=O	none
Cn1c(CNC(=O)c2ccc(Cl)cc2)nnc1SCC(=O)NC1CCCC1	none
CCCCNc1ccc(C(CC(N)=O)NC(=O)Cc2cccc3ccccc23)cc1[N+](=O)[O-] (stereo not drawn)	DNMT1 inh 51 | DNMT1 confirm inactive | Beacon interf inactive
O=C(/C=C1\OCc2ccccc21)c1ccccc1	none (no result: STEP inh, Scp1 inh, DNMT1 inh)
CCCCn1c(=O)nc2n(-c3ccc(Cl)cc3)c3ccccc3cc-2c1=O	none
Cc1ccc(NC(=O)CN2C(=O)N/C(=C/c3ccc(C)o3)C2=O)cc1	none
CCNC(=O)OCc1cn(-c2ccc(Cl)cc2)nn1	none
O=C1NC(c2cccs2)Nc2ccccc21 (stereo not drawn)	DNMT1 inh 64 | DNMT1 confirm inactive | Beacon interf inactive
Cc1ccc(C(=O)Nc2ccc(S(=O)(=O)N3CCN(C)CC3)cc2)cc1	DNMT1 inh 67 | DNMT1 confirm inactive | Beacon interf inactive
Clc1ccc(-c2nnc3sc(-c4ccc(Br)o4)nn23)c(Cl)c1	none
CCOc1cccc2cc(-c3cn4cc(C)ccc4n3)c(=O)oc12	DNMT1 inh 70 | DNMT1 confirm inactive | Beacon interf inactive
Cn1ncn2c(=O)c3c(nc12)-c1ccccc1CC31CCCC1	DNMT1 inh 85 | DNMT1 confirm inactive | Beacon interf inactive
O=C(Nc1ccc(N2CCN(c3ccc(C(F)(F)F)cn3)CC2)nc1)c1cccs1	DNMT1 inh 52 | DNMT1 confirm inactive | Beacon interf inactive
CNc1cccccc1=S	LMPTP block 58, DNMT1 inh 85 | DNMT1 confirm inactive | Beacon interf inactive
O=C(O)c1ccccc1/C=N/NC(=O)c1cc(-c2ccco2)nc2ccccc12	Scp1 inh 77, DNMT1 inh 91, SUMO1-SIM PPI 57 | DNMT1 interf DR inactive | DNMT1 confirm 38 | Beacon interf inactive
Cc1ccc(N=Nc2c(N)nn3c(N)c(C#N)c(C)nc23)cc1	DNMT1 inh 79 | DNMT1 confirm inactive | Beacon interf inactive
COc1ccc(Cn2c(-c3ccc(C)cc3)nc3c(c(=O)c4ccccc4n3C)c2=O)cc1	CSN deneddyl inh 44, DNMT1 inh 83 | DNMT1 confirm inactive | Beacon interf inactive
Cc1cc(C)n2nc(C(=O)N/N=C/c3c4ccccc4cc4ccccc34)nc2n1	DNMT1 inh 92 | DNMT1 confirm inactive | Beacon interf inactive
Cn1nccc1NS(=O)(=O)c1ccc(NC(=O)C(F)(F)F)cc1	none
CCc1cccc(NC(=O)C2CCCN2S(=O)(=O)c2ccc3c(c2)n(C)c(=O)c(=O)n3C)c1 (stereo not drawn)	none
O=C1NC(=O)/C(=C\c2ccc(Sc3ccc(Cl)cc3)o2)N1	none
Cc1[nH]c(SCC(=O)c2c(N)n(C)c(=O)n(C)c2=O)nc1Cc1ccccc1	none
C=C1CCN([C@@H](CC(C)C)C(=O)NCc2cc(OC)c(OC)c(OC)c2)S(=O)(=O)c2ccccc21	none
C=C(C)C(=O)Nc1ccc(OC(F)(F)C(F)F)c(NC(=O)C(=C)C)c1	DNMT1 inh 56 | DNMT1 confirm inactive | Beacon interf inactive
O=C(c1cc2ccccc2o1)N1CCN(S(=O)(=O)c2ccc(F)c(F)c2F)CC1	none
CC(C)c1ccc(NC(=O)CSc2nc(=O)n(CCCN3CCOCC3)c3c2CCCC3)cc1	none
C[C@@H]1CN([C@@H](C)CO)C(=O)c2cccc(NS(=O)(=O)c3cccs3)c2O[C@H]1CN(C)Cc1ccc(C(F)(F)F)cc1	none
O=C(COc1ccccc1)Nc1ccncc1Cl	none
CC[C@]12c3[nH]c4cc(CCC(=O)N(C)C)ccc4c3CCN1C(=O)[C@@H](CC(=O)NCc1cccc(C(F)(F)F)c1)C[C@@H]2C(=O)N1CCN(C(=O)c2ccco2)CC1	DNMT1 inh 53 | DNMT1 confirm inactive | Beacon interf inactive
COc1ccc(C2=NN(CN3C(=O)C(=O)c4ccccc43)C(c3ccc(OC)cc3)C2)cc1 (stereo not drawn)	none
CCOC(=O)C1=C(C)NC(C)=C(C(=O)OCC)C1C(=O)OCC(=O)N(C)C	none
Cc1ccc(-c2nc(C(=O)NCCCN(C)C)cc3c2[nH]c2ccccc23)cc1	DNMT1 inh 56 | DNMT1 confirm inactive | Beacon interf inactive
CC1(C)CC(N=c2cc(-c3ccccc3)oc3ccc(Cl)cc23)CC(C)(C)N1	DNMT1 inh 75 | DNMT1 interf DR inactive | DNMT1 confirm 33 | Beacon interf inactive

Bioassay records (PubChem BioAssay)
